Paper PMC3103606 (Chemico-biological interactions, 2011)

What was measured:
Format in all cases: biochemical
ALDH3A1 [1] = molecular target: T1, ALDH3A1 (Homo sapiens, UniProt P30838); test: ALDH3A1 dehydrogenase assay; settings: read-out: (Dehydrogenase assay) IC50; ALDH3A1, 1 mM benzaldehyde, […] NADP+, pH 7.5
T1 sequence (P30838 1-453): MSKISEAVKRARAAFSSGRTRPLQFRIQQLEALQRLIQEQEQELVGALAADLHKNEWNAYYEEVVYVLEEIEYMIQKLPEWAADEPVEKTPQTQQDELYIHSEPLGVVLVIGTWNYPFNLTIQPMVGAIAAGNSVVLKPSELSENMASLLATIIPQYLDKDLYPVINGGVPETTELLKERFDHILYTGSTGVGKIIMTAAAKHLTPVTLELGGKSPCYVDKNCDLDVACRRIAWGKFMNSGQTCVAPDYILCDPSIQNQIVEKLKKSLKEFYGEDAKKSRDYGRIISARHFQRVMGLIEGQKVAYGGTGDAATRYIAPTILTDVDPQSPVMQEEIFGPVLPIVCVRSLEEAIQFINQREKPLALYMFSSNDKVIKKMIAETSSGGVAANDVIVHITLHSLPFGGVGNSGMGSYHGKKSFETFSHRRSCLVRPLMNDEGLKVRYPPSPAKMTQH

ALDH3A1 [2] = molecular target: T1, ALDH3A1; test: ALDH3A1 esterase assay; settings: read-out: (Esterase assay) IC50; ALDH3A1, 0.8 mM para-nitrophenylacetate, pH 7.5
Method in brief: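 Reactions used nickel-NTA/Q-sepharose-purified recombinant ALDH3A1 at 180 nM in 25 mM sodium HEPES. Inhibitor was preincubated with enzyme for 2 min, and 0.8 mM para-nitrophenylacetate then started the reaction. para-Nitrophenol formation was read spectrophotometrically at 405 nm (ε 18,000 M−1cm−1).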

ALDH1A1 = molecular target: T2, ALDH1A1 (Homo sapiens, UniProt P00352); test: Isoenzyme selectivity: ALDH1A1 dehydrogenase activity; settings: 10 μM concentration, aldehyde oxidation
T2 sequence (P00352 1-501): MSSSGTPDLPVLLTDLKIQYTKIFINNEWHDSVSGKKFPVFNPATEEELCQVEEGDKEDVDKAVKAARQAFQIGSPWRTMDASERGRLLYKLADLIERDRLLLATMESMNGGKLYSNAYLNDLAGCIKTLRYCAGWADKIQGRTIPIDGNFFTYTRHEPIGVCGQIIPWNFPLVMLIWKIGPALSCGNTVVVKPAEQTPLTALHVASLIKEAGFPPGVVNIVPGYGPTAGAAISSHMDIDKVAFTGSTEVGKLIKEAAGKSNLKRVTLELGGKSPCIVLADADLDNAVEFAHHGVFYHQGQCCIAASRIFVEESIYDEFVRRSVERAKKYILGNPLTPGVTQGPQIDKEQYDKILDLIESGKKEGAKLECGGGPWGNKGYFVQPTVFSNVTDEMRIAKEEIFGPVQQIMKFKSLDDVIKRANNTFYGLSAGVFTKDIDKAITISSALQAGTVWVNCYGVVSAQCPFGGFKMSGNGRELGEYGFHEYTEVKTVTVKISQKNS

ALDH2 = molecular target: T3, ALDH2 (Homo sapiens, UniProt P05091); test: Isoenzyme selectivity: ALDH2 dehydrogenase activity; settings: 10 μM concentration, aldehyde oxidation
T3 sequence (P05091 18-517): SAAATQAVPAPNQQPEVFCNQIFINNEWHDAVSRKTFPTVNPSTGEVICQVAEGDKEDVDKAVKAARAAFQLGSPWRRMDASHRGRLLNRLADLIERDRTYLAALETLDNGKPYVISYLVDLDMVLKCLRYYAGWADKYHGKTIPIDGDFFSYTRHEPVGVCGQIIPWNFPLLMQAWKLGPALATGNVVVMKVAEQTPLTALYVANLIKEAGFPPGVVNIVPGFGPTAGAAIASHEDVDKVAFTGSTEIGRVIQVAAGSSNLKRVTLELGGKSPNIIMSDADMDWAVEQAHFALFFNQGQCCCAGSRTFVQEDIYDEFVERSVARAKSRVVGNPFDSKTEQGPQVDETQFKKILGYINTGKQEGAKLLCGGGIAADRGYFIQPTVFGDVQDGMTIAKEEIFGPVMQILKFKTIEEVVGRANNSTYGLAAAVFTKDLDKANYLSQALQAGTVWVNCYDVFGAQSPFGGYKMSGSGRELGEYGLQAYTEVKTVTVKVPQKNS

Row | SMILES | IC50 (ALDH3A1 [1]) [nM] | IC50 (ALDH3A1 [2]) [nM] | inhibition of ALDH1A1 (ALDH1A1) | inhibition of ALDH2 (ALDH2)
1 | CCSc1nnc2c(n1)OC(C(=O)c1ccc(OC)cc1)Nc1ccccc1-2 (centres unmarked) [CD5] | 1500 | 1000 | – | –
2 | CCOC(=O)CN1C(=O)C(O)(CC(=O)c2ccncc2)c2ccccc21 (centres unmarked) [CD8] | 6300 | 2200 | – | –
3 | CC(=O)Nc1ccc(Nc2ccc(S(C)(=O)=O)cc2[N+](=O)[O-])cc1 [CB29] | 5000 | 500 | less than 10% | less than 10%
